Reference: ChEMBL document CHEMBL4257484, “Membrane-active antimicrobial poly(amino-modified alkyl) β-cyclodextrins synthesized via click reactions” (Medchemcomm, 2018)
≈ marks a conversion by molar mass, not a printed value.

Assays:
[1] = Hemolytic activity in rabbit RBC at 2 uM after 20 mins relative to control; type: ADME, cell-based, Oryctolagus cuniculus, Erythrocyte; conditions: rabbit red blood cells (erythrocytes), read-out: Activity
Method in brief: (§1)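 Rabbit erythrocytes suspended in 150 mM NaCl/10 mM Hepes-NaOH, pH 7.4, at 0.5% hematocrit (final) and incubated with compound at 37 °C. The table footnote gives 20 min; the methods section gives 30 min. Hemolysis was read as absorbance at 540 nm, with 50 µM lysolecithin defining 100% hemolysis.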

[2] = tested on: Enterococcus faecium; experiment: Antibacterial activity against drug-resistant Enterococcus faecium MS29120 after 18 to 20 hrs by agar dilution method; type: functional
Method in brief: (§2)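 Agar dilution per CLSI. Overnight broth cultures were diluted 100-fold, and one loopful (about 10^5 to 10^4 CFU) was spotted onto agar plates containing the CD. Growth was scored after 18–20 h at 37 °C. MIC values are in µM.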

[3] = tested on: Escherichia coli; experiment: Antibacterial activity against drug-sensitive Escherichia coli K-12 W3110 after 20 hrs by liquid microdilution method; type: functional; conditions: K-12 substr. W3110, 20 h
Method in brief: (§3)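 Two-fold serial dilutions of compound in Mueller–Hinton broth, inoculated with 1 × 10^4 cells and cultured at 37 °C for 20 h in microtiter wells.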

[4] = tested on: Bacillus subtilis; experiment: Antibacterial activity against drug-sensitive Bacillus subtilis 168 after 20 hrs by liquid microdilution method; type: functional; conditions: subsp. subtilis str. 168, 20 h; method in brief: as §3
[5] = Hemolytic activity in rabbit RBC at 50 uM after 20 mins relative to control; type: ADME, cell-based, Oryctolagus cuniculus, Erythrocyte; conditions: rabbit red blood cells (erythrocytes), read-out: Activity; method in brief: as §1
[6] = tested on: Enterococcus faecalis; experiment: Antibacterial activity against drug-resistant Enterococcus faecalis MS29030 after 18 to 20 hrs by agar dilution method; type: functional; method in brief: as §2
[7] = tested on: Pseudomonas aeruginosa; experiment: Antibacterial activity against drug-sensitive Pseudomonas aeruginosa PAO1 after 20 hrs by liquid microdilution method; type: functional; conditions: PAO1, 20 h; method in brief: as §3
[8] = tested on: Staphylococcus aureus; experiment: Antibacterial activity against Staphylococcus aureus FDA 209P assessed as decrease in cell viability after 30 mins by colony counting method; type: functional; conditions: 0.5 h
Method in brief: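 S. aureus washed twice and suspended at 2 × 10^9 cells per cm3 in 100 mM choline chloride/50 mM Mops-Tris, pH 7.2. Exposed to CD at 37 °C for 30 min. An aliquot was diluted in physiological saline, plated on polypeptone/yeast extract/NaCl agar and incubated overnight at 37 °C. Viability was taken from colony counts; LC50 is the concentration giving 50% viability.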

[9] = tested on: Streptococcus agalactiae; experiment: Antibacterial activity against drug-resistant Streptococcus agalactiae B1 after 18 to 20 hrs by agar dilution method; type: functional; method in brief: as §2
[10] = Hemolytic activity in rabbit RBC at 10 uM after 20 mins relative to control; type: ADME, cell-based, Oryctolagus cuniculus, Erythrocyte; conditions: rabbit red blood cells (erythrocytes), read-out: Activity; method in brief: as §1
[11] = Hemolytic activity in rabbit RBC at 1 uM after 20 mins relative to control; type: ADME, cell-based, Oryctolagus cuniculus, Erythrocyte; conditions: rabbit red blood cells (erythrocytes), read-out: Activity; method in brief: as §1
[12] = tested on: Enterococcus faecalis; experiment: Antibacterial activity against vancomycin-resistant Enterococcus faecalis MS29016 after 18 to 20 hrs by agar dilution method; type: functional; method in brief: as §2
[13] = tested on: Salmonella typhimurium; experiment: Antibacterial activity against drug-sensitive Salmonella typhimurium LT2 after 20 hrs by liquid microdilution method; type: functional, Salmonella enterica subsp. enterica serovar Typhimurium; conditions: Salmonella enterica, LT2, 20 h; method in brief: as §3
[14] = tested on: Staphylococcus aureus; experiment: Antibacterial activity against methicillin-sensitive Staphylococcus aureus FDA 209P after 20 hrs by liquid microdilution method; type: functional; method in brief: as §3
[15] = tested on: Staphylococcus aureus; experiment: Induction of membrane disruption in methicillin-sensitive Staphylococcus aureus FDA 209P assessed as increase in K+ efflux after 30 mins; type: functional; conditions: 0.5 h, read-out: ED50 (the source's name)
Method in brief: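 S. aureus washed twice and suspended at 2 × 10^9 cells per cm3 in 100 mM choline chloride/50 mM Mops-Tris, pH 7.2, then exposed to compound at 37 °C for 30 min. Released K+ was measured in the centrifuged supernatant with a K+-selective electrode. Melittin (10 µM) defined 100% efflux, and ED50 is the concentration giving 50% efflux.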

[16] = Hemolytic activity in rabbit RBC at 20 uM after 20 mins relative to control; type: ADME, cell-based, Oryctolagus cuniculus, Erythrocyte; conditions: rabbit red blood cells (erythrocytes), read-out: Activity; method in brief: as §1
[17] = Hemolytic activity in rabbit RBC at 5 uM after 20 mins relative to control; type: ADME, cell-based, Oryctolagus cuniculus, Erythrocyte; conditions: rabbit red blood cells (erythrocytes), read-out: Activity; method in brief: as §1
[18] = tested on: Staphylococcus aureus; experiment: Antibacterial activity against methicillin-resistant Staphylococcus aureus MS29202 after 18 to 20 hrs by agar dilution method; type: functional; method in brief: as §2
[19] = Lipophilicity, log P of the compound; type: physicochemical; conditions: octanol/water

SMILES	hemolysis at 20 min, 2 µM [1] [%]	MIC [2] [µM]	MIC [3] [µM]	MIC [4] [µM]	hemolysis at 20 min, 50 µM [5] [%]	MIC [6] [µM]	MIC [7] [µM]	LC50 [8] [µM]	MIC [9] [µM]	hemolysis at 20 min, 10 µM [10] [%]	hemolysis at 20 min, 1 µM [11] [%]	MIC [12] [µM]	MIC [13] [µM]	MIC [14] [µM]	EC50 [15] [µM]	hemolysis at 20 min, 20 µM [16] [%]	hemolysis at 20 min, 5 µM [17] [%]	MIC [18] [µM]	logP [19]
CCCCNCc1cn(C[C@H]2O[C@@H]3O[C@H]4[C@H](O)[C@@H](O)[C@@H](O[C@H]5[C@H](O)[C@@H](O)[C@@H](O[C@H]6[C@H](O)[C@@H](O)[C@@H](O[C@H]7[C@H](O)[C@@H](O)[C@@H](O[C@H]8[C@H](O)[C@@H](O)[C@@H](O[C@H]9[C@H](O)[C@@H](O)[C@@H](O[C@H]2[C@H](O)[C@H]3O)O[C@@H]9Cn2cc(CNCCCC)nn2)O[C@@H]8Cn2cc(CNCCCC)nn2)O[C@@H]7Cn2cc(CNCCCC)nn2)O[C@@H]6Cn2cc(CNCCCC)nn2)O[C@@H]5Cn2cc(CNCCCC)nn2)O[C@@H]4Cn2cc(CNCCCC)nn2)nn1	0	> 44	> 44	11 (≈ 23 µg/mL)	0	> 44	> 44	> 50	> 44	0	0	> 44	> 44	11 to 22 (≈ 23 to 45.9 µg/mL)	> 50	0	0	> 44	-0.9
CCCCCCNCc1cn(C[C@H]2O[C@@H]3O[C@H]4[C@H](O)[C@@H](O)[C@@H](O[C@H]5[C@H](O)[C@@H](O)[C@@H](O[C@H]6[C@H](O)[C@@H](O)[C@@H](O[C@H]7[C@H](O)[C@@H](O)[C@@H](O[C@H]8[C@H](O)[C@@H](O)[C@@H](O[C@H]9[C@H](O)[C@@H](O)[C@@H](O[C@H]2[C@H](O)[C@H]3O)O[C@@H]9Cn2cc(CNCCCCCC)nn2)O[C@@H]8Cn2cc(CNCCCCCC)nn2)O[C@@H]7Cn2cc(CNCCCCCC)nn2)O[C@@H]6Cn2cc(CNCCCCCC)nn2)O[C@@H]5Cn2cc(CNCCCCCC)nn2)O[C@@H]4Cn2cc(CNCCCCCC)nn2)nn1	4	10 (≈ 22.8 µg/mL)	5 (≈ 11.4 µg/mL)	3 (≈ 6.85 µg/mL)	110	> 42	10 (≈ 22.8 µg/mL)	15	10 (≈ 22.8 µg/mL)	25	0	42 (≈ 96 µg/mL)	10 (≈ 22.8 µg/mL)	3 to 10 (≈ 6.85 to 22.8 µg/mL)	15	64	7	21 (≈ 48 µg/mL)	-0.06
CCCCCNCc1cn(C[C@H]2O[C@@H]3O[C@H]4[C@H](O)[C@@H](O)[C@@H](O[C@H]5[C@H](O)[C@@H](O)[C@@H](O[C@H]6[C@H](O)[C@@H](O)[C@@H](O[C@H]7[C@H](O)[C@@H](O)[C@@H](O[C@H]8[C@H](O)[C@@H](O)[C@@H](O[C@H]9[C@H](O)[C@@H](O)[C@@H](O[C@H]2[C@H](O)[C@H]3O)O[C@@H]9Cn2cc(CNCCCCC)nn2)O[C@@H]8Cn2cc(CNCCCCC)nn2)O[C@@H]7Cn2cc(CNCCCCC)nn2)O[C@@H]6Cn2cc(CNCCCCC)nn2)O[C@@H]5Cn2cc(CNCCCCC)nn2)O[C@@H]4Cn2cc(CNCCCCC)nn2)nn1	0	21 (≈ 45.9 µg/mL)	43 (≈ 94 µg/mL)	1 (≈ 2.19 µg/mL)	1	> 43	> 43	20	3 (≈ 6.56 µg/mL)	0	0	> 43	> 43	3 to 5 (≈ 6.56 to 10.9 µg/mL)	20	0	1	21 (≈ 45.9 µg/mL)	-0.48
CC(C)CCNCc1cn(C[C@H]2O[C@@H]3O[C@H]4[C@H](O)[C@@H](O)[C@@H](O[C@H]5[C@H](O)[C@@H](O)[C@@H](O[C@H]6[C@H](O)[C@@H](O)[C@@H](O[C@H]7[C@H](O)[C@@H](O)[C@@H](O[C@H]8[C@H](O)[C@@H](O)[C@@H](O[C@H]9[C@H](O)[C@@H](O)[C@@H](O[C@H]2[C@H](O)[C@H]3O)O[C@@H]9Cn2cc(CNCCC(C)C)nn2)O[C@@H]8Cn2cc(CNCCC(C)C)nn2)O[C@@H]7Cn2cc(CNCCC(C)C)nn2)O[C@@H]6Cn2cc(CNCCC(C)C)nn2)O[C@@H]5Cn2cc(CNCCC(C)C)nn2)O[C@@H]4Cn2cc(CNCCC(C)C)nn2)nn1	0	21 (≈ 45.9 µg/mL)	> 43	1 (≈ 2.19 µg/mL)	0	> 43	> 43		11 (≈ 24.1 µg/mL)	0	0	> 43	> 43	3 to 5 (≈ 6.56 to 10.9 µg/mL)		0	0	21 (≈ 45.9 µg/mL)	-0.57
O[C@@H]1[C@@H](O)[C@H]2O[C@H]3[C@H](O)[C@@H](O)[C@@H](O[C@H]4[C@H](O)[C@@H](O)[C@@H](O[C@H]5[C@H](O)[C@@H](O)[C@@H](O[C@H]6[C@H](O)[C@@H](O)[C@@H](O[C@H]7[C@H](O)[C@@H](O)[C@@H](O[C@H]8[C@H](O)[C@@H](O)[C@@H](O[C@@H]1[C@@H](Cn1cc(CNCC9CCC9)nn1)O2)O[C@@H]8Cn1cc(CNCC2CCC2)nn1)O[C@@H]7Cn1cc(CNCC2CCC2)nn1)O[C@@H]6Cn1cc(CNCC2CCC2)nn1)O[C@@H]5Cn1cc(CNCC2CCC2)nn1)O[C@@H]4Cn1cc(CNCC2CCC2)nn1)O[C@@H]3Cn1cc(CNCC2CCC2)nn1	0	> 43	> 43	3 (≈ 6.52 µg/mL)	0	> 43	> 43		> 43	0	0	> 43	> 43	5 to 11 (≈ 10.9 to 23.9 µg/mL)		0	0	> 43	-1
OC[C@H]1O[C@@H]2O[C@H]3[C@H](O)[C@@H](O)[C@@H](O[C@H]4[C@H](O)[C@@H](O)[C@@H](O[C@H]5[C@H](O)[C@@H](O)[C@@H](O[C@H]6[C@H](O)[C@@H](O)[C@@H](O[C@H]7[C@H](O)[C@@H](O)[C@@H](O[C@H]8[C@H](O)[C@@H](O)[C@@H](O[C@H]1[C@H](O)[C@H]2O)O[C@@H]8CO)O[C@@H]7CO)O[C@@H]6CO)O[C@@H]5CO)O[C@@H]4CO)O[C@@H]3CO [BETADEX]								> 50							> 50				
